Publication PMC6432617 (Chemical Science, 2019)

Tests used:
[1] = log D7.4 partition coefficient, n-octanol / pH 7.4 PBS; type: physicochemical; details: from log D7.4 values
In short: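 Partition coefficients were measured between n-octanol and pH 7.4 phosphate-buffered saline at 20 °C, alongside reference chalcones.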

myeloperoxidase = assay: HAB labeling in myeloperoxidase knock-out; type: in vivo, zebrafish (Danio rerio); details: spotless mutant strain, equilibrium conditions
[2] = target: bovine serum albumin (BSA) (Bos taurus, UniProt P02769); assay: Protein-dependent fluorogenesis: titration of HAB with BSA in TRIS buffer; type: binding
Chain of bovine serum albumin (BSA) (P02769 25-607): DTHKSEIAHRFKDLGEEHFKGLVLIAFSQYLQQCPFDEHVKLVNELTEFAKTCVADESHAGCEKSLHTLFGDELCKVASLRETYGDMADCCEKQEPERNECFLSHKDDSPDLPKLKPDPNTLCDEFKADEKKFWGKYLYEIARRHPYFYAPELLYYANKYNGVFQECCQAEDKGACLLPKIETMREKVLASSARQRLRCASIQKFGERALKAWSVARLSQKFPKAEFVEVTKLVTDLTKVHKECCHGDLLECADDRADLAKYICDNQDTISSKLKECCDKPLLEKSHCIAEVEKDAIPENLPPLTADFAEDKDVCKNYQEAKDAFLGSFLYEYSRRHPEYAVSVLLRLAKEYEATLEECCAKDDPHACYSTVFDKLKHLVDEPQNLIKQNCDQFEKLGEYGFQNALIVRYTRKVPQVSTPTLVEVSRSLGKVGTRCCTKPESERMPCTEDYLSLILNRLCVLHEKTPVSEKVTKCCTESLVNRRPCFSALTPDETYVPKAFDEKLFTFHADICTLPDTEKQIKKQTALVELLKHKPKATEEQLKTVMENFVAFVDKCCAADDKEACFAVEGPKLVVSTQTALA
In short: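 Probe at 50 μM in Tris buffer (Tris·HCl 10 mM, pH 7.0, NaCl 100 mM, MgCl2 5 mM) was titrated with BSA. Emission spectra were recorded at 360 nm excitation over 0–1 mg mL−1 BSA and at 420 nm excitation over 1–10 mg mL−1. Fluorescence turn-on was taken at 420 nm excitation with 10 mg ml−1 BSA.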

zebrafish larvae [3] = assay: Toxicity in live zebrafish larvae; type: in vivo, zebrafish (Danio rerio); details: up to 48 h incubation
[4] = test system: live primary human neutrophils; assay: HAB labeling of live human primary neutrophils; type: cell-based; details: 10 μM
In short: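 Neutrophils were purified from human blood: plasma removal, dextran sedimentation of red cells, then a 51–42% Percoll gradient. Remaining red cells were cleared with CD235a beads. Cells went into RPMI/10 mM Hepes at 2 × 10^6 per mL and adhered 20 min at room temperature in glass-bottom dishes. Medium was replaced with probe at 1, 5 or 10 μM in RPMI/Hepes, followed by live confocal fluorescence and DIC imaging.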

[5] = pKa prediction with ACD software; details: from predicted pKa 3.97
Caenorhabditis elegans = assay: HAB labeling of live Caenorhabditis elegans; details: in vivo
[6] = Photophysical study: fluorescence spectra and quantum yields; type: physicochemical; details: for solvatochromism Δmaxλem: various solvents, 50 μM
[7] = test system: lymphocytes, monocytes, erythrocytes and thrombocytes (platelets); assay: HAB labeling of other human blood cell populations; type: cell-based; details: 10 μM, same conditions as purified neutrophils
In short: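 PBMC were taken from the top layer of the Percoll gradient used for neutrophil purification. Live lymphocytes, erythrocytes, monocytes and thrombocytes were imaged by confocal fluorescence and DIC with probe at 10 μM, using the same settings as for the neutrophils.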

[8] = test system: zebrafish neutrophil granules; assay: HAB labeling of live zebrafish embryos and larvae, confocal imaging; type: in vivo, zebrafish (Danio rerio)
In short: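 Wild-type AB or transgenic embryos/larvae (24 hpf to 6 dpf, 28.5 °C staging) were incubated 1 h in the dark at room temperature with probe at 10 μM in Volvic water, from a 10 mM DMSO stock; controls got 0.1% DMSO. For equilibrium imaging, larvae were anaesthetised (tricaine) and mounted in 1% low-melt agarose with probe. For diffusion imaging, larvae were washed and mounted probe-free. Confocal imaging was done at 23–26 °C: excitation 488 nm, emission 550–650 nm.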

neutrophil granules = details: ref column Ref. of Table 1 ([5], [8], [9], [42], [60], [61], [65], [75]–[93]); cited from earlier work
zebrafish larvae [9] = assay: Chalcone 18 alone in 72 hpf larvae, confocal imaging; type: in vivo, zebrafish (Danio rerio)
chemokine CXCL12a = details: 10 μM, zebrafish model ref [56]; cited from earlier work

SMILES: Nc1cccc2ccc(/C=C/C(=O)c3ccc(O)cc3)cc12 [HAB, (E)-3-(8-aminonaphthalen-2-yl)-1-(4-hydroxyphenyl)prop-2-en-1-one]
- fold more hydrophilic than 4′-deshydroxy congener 6 [1]: 2 fold
- labeling in myeloperoxidase knock-out larvae (myeloperoxidase): qualitatively and quantitatively indistinguishable from wild-type larvae
- bathochromic shift Δλem upon binding to BSA [2]: 133 nm
- bathochromic shift Δλex upon binding to BSA [2]: 60 nm
- fluorescence turn-on (FTO) upon binding to BSA ([2]; excitation 420 nm, BSA 10 mg ml^–1, HAB 50 μM): 21.5
- toxicity of HAB (zebrafish larvae [3]): absence of toxicity
- labeling of activated neutrophils [4]: intense labeling of cells at the level of subcellular granular structures
- labeling of non-activated neutrophils [4]: intense but diffuse fluorescent labeling
- basicity, fold lower than that of acidotropic amines [5]: about 10^5 fold
- microscopic visualization in C. elegans (Caenorhabditis elegans): could not be microscopically visualized
- fold higher quantum yield than 5-amino regioisomer 12 ([6]; toluene): ca. 20 fold
- solvatochromism Δmaxλem [6]: ~140 nm
- labeling of lymphocytes, monocytes, erythrocytes and thrombocytes [7]: weakly to faintly labeled
- compartment labeled within neutrophils ([8]; 10 μM, 72 hpf larvae, confocal plus DIC): co-localize with neutrophil granules
- developmental stage at which labeling first appeared ([8]; 10 μM, 60 min, ventral tail of embryo): 32 hpf
- co-localization with macrophages ([8]; 10 μM, Tg(mfap4:mCherry-F) 72 hpf larvae): did not co-localize
- co-localization with neutrophils ([8]; 10 μM, Tg(mpx:GAL4/UAS-E1b:nsfB-mCherry) 72 hpf larvae): perfectly colocalized with all neutrophils
- HAB labeling after or before formaldehyde fixation ([8]; 1 or 4% formaldehyde, two hours, room temperature): failed to detect HAB labeling

SMILES: Nc1cccc2c(=O)[nH][nH]c(=O)c12 [Luminol]
- Histopermeability for live animal imaging (neutrophil granules): No (in vitro only)

SMILES: COC(=O)c1ccccc1C1c2ccc(N)cc2Oc2cc(N)ccc21 [Dihydrorhodamine 123]
- Histopermeability for live animal imaging (neutrophil granules): No (in vitro only)

SMILES: CC1(C)Nc2cccc3c(N=Nc4ccc(N=Nc5ccccc5)c5ccccc45)ccc(c23)N1 [Sudan Black B]
- Histopermeability for live animal imaging (neutrophil granules): No (FA fixation in vivo)

SMILES: Nc1cccc2ccc(/C=C/C(=O)c3ccccc3)cc12 [Compound 6, (E)-3-(8-aminonaphthalen-2-yl)-1-phenylprop-2-en-1-one]
- solvatochromism Δmaxλem [6]: ~140 nm

SMILES: COc1cc(/C=C/C(=O)c2ccc(Cl)cc2)ccc1O [Compound 18, 4-hydroxy-3-methoxy-4′-chlorochalcone]
- type of staining (zebrafish larvae [9]; 100 μM, 72 hpf larvae): interstitial histological labeling
- fluorescence of 18 alone in larvae (zebrafish larvae [9]; 100 μM, 72 hpf larvae, excitation 488 nm): green-yellow fluorescence
- cytopermeability (zebrafish larvae [9]; even at high concentration): not cytopermeable
- biological effects as inhibitor of CXCL12a (chemokine CXCL12a): moderate biological effects
- fluorescent detection by GFP filters (chemokine CXCL12a): not fluorescently detected
